Experiments:
Cytochrome P450 3A4 = Cytochrome P450 3A4 (Homo sapiens, UniProt P08684); test: Inhibition of CYP3A4 at up to 50 uM; format: ADME
Cytochrome P450 2C19 = Cytochrome P450 2C19 (Homo sapiens, UniProt P33261); test: Inhibition of CYP2C19 at up to 50 uM; format: ADME
[1] = biological target: Matrix metalloproteinase-14 (Homo sapiens, UniProt P50281); test: Inhibition of human recombinant MMP14 after 60 mins by fluorescence plate reader
Summary of the method: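 Recombinant human enzyme at 20 ng/mL with 10 μM MOCAc-Lys-Pro-Leu-Gly-Leu-A2pr(Dnp)-Ala-Arg-NH₂, in 100 mM Tris-HCl pH 7.5, 150 mM NaCl, 10 mM CaCl₂, 0.05% Brij-35. Enzyme pretreated with inhibitor for 15 min at 25 °C, then substrate added. Fluorescence (ex 325, em 405 nm) read at 60 min. IC50 taken from three points in the linear range; mean of ≥2 determinations.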

[2] = biological target: T1, A disintegrin and metalloproteinase with thrombospondin motifs 5 (Homo sapiens, UniProt Q9UNA0); test: Inhibition of human recombinant aggrecanase 2 after 150 mins by fluorescence plate reader
T1 sequence (Q9UNA0 whole entry): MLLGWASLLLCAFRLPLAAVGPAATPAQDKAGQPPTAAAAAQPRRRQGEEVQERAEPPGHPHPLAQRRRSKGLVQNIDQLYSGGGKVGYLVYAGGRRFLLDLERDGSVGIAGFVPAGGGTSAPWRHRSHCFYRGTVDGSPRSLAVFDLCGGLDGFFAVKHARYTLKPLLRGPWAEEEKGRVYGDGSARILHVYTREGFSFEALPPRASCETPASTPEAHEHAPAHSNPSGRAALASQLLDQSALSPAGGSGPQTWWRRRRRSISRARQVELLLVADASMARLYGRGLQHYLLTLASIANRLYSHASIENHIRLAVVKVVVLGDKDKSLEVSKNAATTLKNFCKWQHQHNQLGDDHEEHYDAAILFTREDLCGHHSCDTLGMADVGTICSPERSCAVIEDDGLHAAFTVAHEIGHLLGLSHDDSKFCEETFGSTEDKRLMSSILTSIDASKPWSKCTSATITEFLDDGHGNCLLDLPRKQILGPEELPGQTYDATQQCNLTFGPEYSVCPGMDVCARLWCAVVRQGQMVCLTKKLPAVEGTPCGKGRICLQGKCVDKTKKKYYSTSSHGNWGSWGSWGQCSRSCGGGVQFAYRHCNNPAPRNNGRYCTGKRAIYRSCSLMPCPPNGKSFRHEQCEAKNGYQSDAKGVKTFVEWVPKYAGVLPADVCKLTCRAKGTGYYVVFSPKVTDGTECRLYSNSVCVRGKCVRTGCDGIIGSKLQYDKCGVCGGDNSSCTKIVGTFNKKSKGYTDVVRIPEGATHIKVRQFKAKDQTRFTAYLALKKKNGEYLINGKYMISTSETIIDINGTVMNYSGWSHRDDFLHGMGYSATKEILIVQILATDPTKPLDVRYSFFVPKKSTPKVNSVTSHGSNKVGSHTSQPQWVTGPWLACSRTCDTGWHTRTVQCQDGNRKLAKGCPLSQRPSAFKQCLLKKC

Cytochrome P450 2A6 = biological target: T2, Cytochrome P450 2A6 (Homo sapiens, UniProt P11509); test: Inhibition of CYP2A6 at up to 50 uM; format: ADME
T2 sequence (P11509 whole entry): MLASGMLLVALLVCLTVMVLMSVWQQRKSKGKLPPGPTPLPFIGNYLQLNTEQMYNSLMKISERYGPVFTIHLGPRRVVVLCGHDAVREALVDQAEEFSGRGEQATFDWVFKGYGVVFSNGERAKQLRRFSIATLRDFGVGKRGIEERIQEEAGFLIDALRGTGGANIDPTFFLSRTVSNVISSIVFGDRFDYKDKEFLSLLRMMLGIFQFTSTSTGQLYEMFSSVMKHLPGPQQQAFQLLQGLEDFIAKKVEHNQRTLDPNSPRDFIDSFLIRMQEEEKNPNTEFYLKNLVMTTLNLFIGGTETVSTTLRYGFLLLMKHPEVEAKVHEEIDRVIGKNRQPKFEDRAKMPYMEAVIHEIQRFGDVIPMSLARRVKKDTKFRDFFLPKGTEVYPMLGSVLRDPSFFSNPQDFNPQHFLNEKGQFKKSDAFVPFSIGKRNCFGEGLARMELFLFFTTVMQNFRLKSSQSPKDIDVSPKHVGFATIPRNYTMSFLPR

[3] = AUC in Sprague-Dawley rat at 10 mg/kg, po; format: ADME, organism-based; design: dose 10 mg/kg, route oral; conditions: plasma
[4] = Oral bioavailability in Sprague-Dawley rat at 10 mg/kg; format: ADME, organism-based; conditions: Sprague-Dawley, in vivo
Stromelysin-1 = Stromelysin-1 (Homo sapiens, UniProt P08254); test: Inhibition of human recombinant MMP3 after 60 mins by fluorescence plate reader
Stromelysin-1, sequence (P08254 whole entry): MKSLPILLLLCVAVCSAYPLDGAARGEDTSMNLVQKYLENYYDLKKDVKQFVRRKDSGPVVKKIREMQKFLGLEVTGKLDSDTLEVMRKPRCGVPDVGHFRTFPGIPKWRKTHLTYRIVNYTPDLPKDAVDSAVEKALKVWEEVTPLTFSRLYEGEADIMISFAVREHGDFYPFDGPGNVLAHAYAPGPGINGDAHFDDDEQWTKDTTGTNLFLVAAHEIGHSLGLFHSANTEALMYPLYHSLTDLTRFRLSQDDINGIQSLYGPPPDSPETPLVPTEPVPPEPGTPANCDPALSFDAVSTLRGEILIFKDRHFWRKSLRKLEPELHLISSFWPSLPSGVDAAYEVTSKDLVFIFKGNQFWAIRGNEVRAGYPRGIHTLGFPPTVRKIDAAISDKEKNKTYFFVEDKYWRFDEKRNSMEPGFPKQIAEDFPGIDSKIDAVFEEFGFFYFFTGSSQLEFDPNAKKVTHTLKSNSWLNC
Summary of the method: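 rh-MMP-3 at 40 ng/mL with 10 μM MOCAc-Arg-Pro-Lys-Pro-Val-Glu-Nva-Trp-Arg-Lys(Dnp)-NH₂, in Tris-HCl pH 7.5/NaCl/CaCl₂/Brij-35 buffer. Inhibitor preincubated for 15 min at 25 °C. Fluorescence (ex 325/em 405 nm) read at 60 min. IC50 from three central linear points; at least two determinations averaged.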

[5] = biological target: Matrix metalloproteinase-9 (Homo sapiens, UniProt P14780); test: Inhibition of human recombinant MMP9 after 60 mins by fluorescence plate reader
Matrix metalloproteinase-9, sequence (P14780 whole entry): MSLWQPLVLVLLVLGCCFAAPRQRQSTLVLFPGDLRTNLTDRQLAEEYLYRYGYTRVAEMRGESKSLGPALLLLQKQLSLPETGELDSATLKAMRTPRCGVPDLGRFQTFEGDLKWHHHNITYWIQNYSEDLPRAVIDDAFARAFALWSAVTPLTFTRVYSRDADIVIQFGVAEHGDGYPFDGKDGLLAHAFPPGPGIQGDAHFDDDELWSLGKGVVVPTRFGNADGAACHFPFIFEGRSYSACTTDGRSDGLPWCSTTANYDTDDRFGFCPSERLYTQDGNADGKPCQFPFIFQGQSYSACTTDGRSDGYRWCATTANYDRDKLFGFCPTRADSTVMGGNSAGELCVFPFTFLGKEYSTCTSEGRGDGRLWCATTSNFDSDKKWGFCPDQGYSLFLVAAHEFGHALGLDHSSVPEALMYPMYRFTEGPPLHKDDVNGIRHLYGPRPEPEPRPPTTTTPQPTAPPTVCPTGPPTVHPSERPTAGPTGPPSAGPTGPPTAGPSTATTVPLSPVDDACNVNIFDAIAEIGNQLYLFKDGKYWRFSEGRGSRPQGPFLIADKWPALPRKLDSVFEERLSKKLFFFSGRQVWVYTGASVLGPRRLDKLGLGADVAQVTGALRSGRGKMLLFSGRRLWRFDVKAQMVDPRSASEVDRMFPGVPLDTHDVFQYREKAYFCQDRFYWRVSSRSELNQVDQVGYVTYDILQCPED
Summary of the method: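 rh-MMP-9 at 4 ng/mL with 10 μM MOCAc-Pro-Leu-Gly-Leu-A2pr(Dnp)-Ala-Arg-NH₂, in 100 mM Tris-HCl pH 7.5, 150 mM NaCl, 10 mM CaCl₂, 0.05% Brij-35. Enzyme and inhibitor preincubated for 15 min at 25 °C before substrate. Fluorescence (ex 325/em 405 nm) read at 60 min. IC50 from three linear-range points; ≥2 runs averaged.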

Cytochrome P450 2C19, sequence (P33261 whole entry): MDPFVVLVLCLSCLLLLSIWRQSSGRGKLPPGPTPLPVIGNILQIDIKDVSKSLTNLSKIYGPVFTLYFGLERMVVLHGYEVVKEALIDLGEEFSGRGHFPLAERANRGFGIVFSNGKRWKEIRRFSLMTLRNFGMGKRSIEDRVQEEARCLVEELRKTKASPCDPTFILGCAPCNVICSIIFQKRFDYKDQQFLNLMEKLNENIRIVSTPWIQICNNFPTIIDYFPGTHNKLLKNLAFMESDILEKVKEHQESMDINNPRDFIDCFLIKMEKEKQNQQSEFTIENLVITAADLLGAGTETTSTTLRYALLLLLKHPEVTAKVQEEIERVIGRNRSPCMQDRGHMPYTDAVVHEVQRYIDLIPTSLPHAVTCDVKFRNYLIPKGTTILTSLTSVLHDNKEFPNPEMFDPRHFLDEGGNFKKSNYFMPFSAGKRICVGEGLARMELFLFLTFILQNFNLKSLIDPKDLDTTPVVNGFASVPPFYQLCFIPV
Cytochrome P450 3A4, sequence (P08684 whole entry): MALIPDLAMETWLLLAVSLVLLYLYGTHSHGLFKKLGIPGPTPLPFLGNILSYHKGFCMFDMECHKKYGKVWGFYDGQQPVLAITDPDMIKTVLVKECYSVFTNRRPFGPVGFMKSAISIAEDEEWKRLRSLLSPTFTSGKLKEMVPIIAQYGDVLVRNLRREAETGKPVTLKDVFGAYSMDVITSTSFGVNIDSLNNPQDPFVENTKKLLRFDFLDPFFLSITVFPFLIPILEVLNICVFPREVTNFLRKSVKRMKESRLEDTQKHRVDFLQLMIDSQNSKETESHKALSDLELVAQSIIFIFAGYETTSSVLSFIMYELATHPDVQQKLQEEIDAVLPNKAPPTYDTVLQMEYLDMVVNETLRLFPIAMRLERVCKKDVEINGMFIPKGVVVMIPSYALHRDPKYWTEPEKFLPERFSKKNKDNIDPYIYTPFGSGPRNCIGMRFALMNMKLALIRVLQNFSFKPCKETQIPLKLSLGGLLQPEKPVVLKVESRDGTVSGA

inhibition (INH) (Cytochrome P450 3A4): Not Active
inhibition (INH) (Cytochrome P450 2C19): Not Active
IC50 [1]: > 10 µM
IC50 [2]: 8.4 nM
inhibition (INH) (Cytochrome P450 2A6): Not Active
AUC [3]: 421 µM·h
bioavailability [4]: 103%
IC50 (Stromelysin-1): 9.6 µM
IC50 [5]: > 10 µM
Compound: C[C@@H]1[C@](C)(c2ccccc2)[C@]1(NS(=O)(=O)N1CCc2c(nc3cc(F)ccn23)C1)C(=O)O
